According to ChEMBL document CHEMBL4334424, “The winding road of the uvaretin class of natural products: from total synthesis to bioactive agent discovery” (Medchemcomm, 2019):
The source made the active and inactive calls. No cut-off for these calls is given here.

Legend:
HeLa [1] = test: Cytotoxicity against human HeLa cells assessed as reduction in cell viability incubated for 72 hrs by alamar blue assay; assay type: functional, cell-based
In short: (§1)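 Adherent cells were seeded at 1500 cells/well in 384-well plates and allowed 2–3 h to attach. Compounds in DMSO, diluted in media over 31.6 nM–200 μM, were tested in triplicate for 72 h continuous exposure at 37 °C, 5% CO2. Alamar Blue was added for the final 3 h and fluorescence read (ex 560/em 590 nm). IC50 was fitted from ≥3 independent experiments.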

U-937 [2] = test: Cytotoxicity against human U937 cells assessed as reduction in cell viability incubated for 72 hrs by alamar blue assay; assay type: functional, cell-based; details: U-937, 72 h
In short: (§2)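 Suspension cells (2200/well, 384-well) were added directly onto compound in media with no attachment period. Compounds spanned 31.6 nM–200 μM in triplicate, with 72 h exposure at 37 °C, 5% CO2. Alamar Blue was added for the last 3 h and fluorescence read (ex 560/em 590 nm). IC50 came from ≥3 independent experiments.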

A549 = test: Cytotoxicity against human A549 cells assessed as reduction in cell viability incubated for 72 hrs by alamar blue assay; assay type: functional, cell-based; details: A549, 72 h; in short: as §1
MIA PaCa-2 [3] = test: Cytotoxicity against human MIAPaCa2 cells assessed as reduction in cell viability incubated for 72 hrs by alamar blue assay; assay type: functional, cell-based; details: MIA PaCa-2, 72 h; in short: as §1
REH = test: Cytotoxicity against human REH cells assessed as reduction in cell viability incubated for 72 hrs by alamar blue assay; assay type: functional, cell-based; in short: as §2
HCT-116 [4] = test: Cytotoxicity against human HCT116 cells assessed as reduction in cell viability incubated for 72 hrs by alamar blue assay; assay type: functional, cell-based; details: HCT-116, 72 h; in short: as §1
HeLa [5] = test: Cytotoxicity against human HeLa cells assessed as reduction in cell viability incubated for 72 hrs in presence of doxorubicin by alamar blue assay; assay type: functional
In short: (§3)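 Same combination format as the 6TP study, with the cytotoxic partner (doxorubicin, etoposide or paclitaxel) combined with test compound. Cells were at 4000/well (adherent) in 100 μL, 1% DMSO, for 72 h at 37 °C, 5% CO2, with Alamar Blue viability read-out. Combination index was derived by the Chou–Talalay protocol and reported as a median.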

U-937 [6] = test: Cytotoxicity against human U937 cells assessed as reduction in cell viability incubated for 72 hrs in presence of 6TP by alamar blue assay; assay type: functional
In short: (§4)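 Combination assay in 96-well plates with 100 μL final volume and 1% DMSO. Two test-compound concentrations were crossed with five 6TP concentrations, then cells were added (4000/well adherent, 7000/well suspension). Plates ran 72 h at 37 °C, 5% CO2, with Alamar Blue viability read-out and ≥3 independent experiments. Combination index was calculated by the Chou–Talalay method.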

MIA PaCa-2 [7] = test: Cytotoxicity against human MIAPaCa2 cells assessed as cell viability at 2.5 uM incubated for 72 hrs in presence of 10 uM 6TP by alamar blue assay (reference value: 6.9 %); assay type: functional; in short: as §4
MIA PaCa-2 [8] = test: Cytotoxicity against human MIAPaCa2 cells assessed as cell viability at 2.5 uM incubated for 72 hrs in presence of 25 uM 6TP by alamar blue assay (reference value: 6.4 %); assay type: functional; in short: as §4
MIA PaCa-2 [9] = test: Cytotoxicity against human MIAPaCa2 cells assessed as cell viability at 2.5 uM incubated for 72 hrs in presence of 50 uM 6TP by alamar blue assay (reference value: 13.8 %); assay type: functional; in short: as §4
MIA PaCa-2 [10] = test: Cytotoxicity against human MIAPaCa2 cells assessed as cell viability at 2.5 uM incubated for 72 hrs in presence of 100 uM 6TP by alamar blue assay (reference value: 30.7 %); assay type: functional; in short: as §4
MIA PaCa-2 [11] = test: Cytotoxicity against human MIAPaCa2 cells assessed as cell viability at 5 uM incubated for 72 hrs in presence of 10 uM 6TP by alamar blue assay (reference value: 6.9 %); assay type: functional; in short: as §4
MIA PaCa-2 [12] = test: Cytotoxicity against human MIAPaCa2 cells assessed as cell viability at 5 uM incubated for 72 hrs in presence of 25 uM 6TP by alamar blue assay (reference value: 6.4 %); assay type: functional; in short: as §4
MIA PaCa-2 [13] = test: Cytotoxicity against human MIAPaCa2 cells assessed as cell viability at 5 uM incubated for 72 hrs in presence of 50 uM 6TP by alamar blue assay (reference value: 13.8 %); assay type: functional; in short: as §4
MIA PaCa-2 [14] = test: Cytotoxicity against human MIAPaCa2 cells assessed as cell viability at 5 uM incubated for 72 hrs in presence of 100 uM 6TP by alamar blue assay (reference value: 30.7 %); assay type: functional; in short: as §4
MIA PaCa-2 [15] = test: Cytotoxicity against human MIAPaCa2 cells assessed as combinational index at 2.5 uM incubated for 72 hrs in presence of 25 uM 6TP by alamar blue assay; assay type: functional; in short: as §4
MIA PaCa-2 [16] = test: Cytotoxicity against human MIAPaCa2 cells assessed as combinational index at 2.5 uM incubated for 72 hrs in presence of 50 uM 6TP by alamar blue assay; assay type: functional; in short: as §4
MIA PaCa-2 [17] = test: Cytotoxicity against human MIAPaCa2 cells assessed as combinational index at 2.5 uM incubated for 72 hrs in presence of 100 uM 6TP by alamar blue assay; assay type: functional; in short: as §4
MIA PaCa-2 [18] = test: Cytotoxicity against human MIAPaCa2 cells assessed as combinational index at 2.5 uM incubated for 72 hrs in presence of 200 uM 6TP by alamar blue assay; assay type: functional; in short: as §4
MIA PaCa-2 [19] = test: Cytotoxicity against human MIAPaCa2 cells assessed as combinational index at 5 uM incubated for 72 hrs in presence of 25 uM 6TP by alamar blue assay; assay type: functional; in short: as §4
MIA PaCa-2 [20] = test: Cytotoxicity against human MIAPaCa2 cells assessed as combinational index at 5 uM incubated for 72 hrs in presence of 50 uM 6TP by alamar blue assay; assay type: functional; in short: as §4
MIA PaCa-2 [21] = test: Cytotoxicity against human MIAPaCa2 cells assessed as combinational index at 5 uM incubated for 72 hrs in presence of 100 uM 6TP by alamar blue assay; assay type: functional; in short: as §4
MIA PaCa-2 [22] = test: Cytotoxicity against human MIAPaCa2 cells assessed as combinational index at 5 uM incubated for 72 hrs in presence of 200 uM 6TP by alamar blue assay; assay type: functional; in short: as §4
MIA PaCa-2 [23] = test: Cytotoxicity against human MIAPaCa2 cells assessed as cell viability at 2.5 uM incubated for 72 hrs by alamar blue assay (reference value: 0 %); assay type: functional; details: MIA PaCa-2, 72 h, read-out: Activity; in short: as §4
MIA PaCa-2 [24] = test: Cytotoxicity against human MIAPaCa2 cells assessed as cell viability at 5 uM incubated for 72 hrs by alamar blue assay (reference value: 0 %); assay type: functional; details: MIA PaCa-2, 72 h, read-out: Activity; in short: as §4
HCT-116 [25] = test: Cytotoxicity against human HCT116 cells assessed as reduction in cell viability incubated for 72 hrs in presence of 6TP by alamar blue assay; assay type: functional, cell-based; in short: as §4
HCT-116 [26] = test: Cytotoxicity against human HCT116 cells assessed as reduction in cell viability incubated for 72 hrs in presence of paclitaxel by alamar blue assay; assay type: functional, cell-based; in short: as §3
HCT-116 [27] = test: Cytotoxicity against human HCT116 cells assessed as reduction in cell viability incubated for 72 hrs in presence of etoposide by alamar blue assay; assay type: functional, cell-based; in short: as §3
HCT-116 [28] = test: Cytotoxicity against human HCT116 cells assessed as reduction in cell viability incubated for 72 hrs in presence of doxorubicin by alamar blue assay; assay type: functional, cell-based; in short: as §3

SMILES	IC50 (HeLa [1]) [µM]	IC50 (U-937 [2]) [µM]	IC50 (A549) [µM]	IC50 (MIA PaCa-2 [3]) [µM]	IC50 (REH) [µM]	IC50 (HCT-116 [4]) [µM]	other results
COc1cc(OC)c(C(=O)/C=C/c2ccccc2)c(O)c1Cc1ccccc1O	3.1	6.8	5.8	> 20	9.7	> 20	
COc1cc(OC)c(C(=O)CCc2ccccc2)c(OC)c1Cc1ccccc1O	> 20	> 20	> 20	> 20	> 20	> 20	CI (HeLa [5]): 0.11; CI (U-937 [6]): 0.22
COc1cc(OC)c(C(C)=O)c(OC)c1	3.8	7.2	9.8	14.3	> 20	> 20	
COc1cc(O)c(C(=O)/C=C/c2ccccc2)c(OC)c1 [FLAVOKAWAIN B]	> 20	> 20	19.7	18.2	> 20	> 20	
COc1cc(OC)c(C(=O)/C=C/c2ccccc2)c(OC)c1	5.2	6.7	4.3	> 20	> 20	> 20	
COCOc1cc(O)c(C(=O)/C=C/c2ccccc2)c(OCOC)c1	16.7	> 20	> 20	7.8	> 20	> 20	Activity (MIA PaCa-2 [7]): 7%; Activity (MIA PaCa-2 [8]): 7.2%; Activity (MIA PaCa-2 [9]): 9.7%; Activity (MIA PaCa-2 [10]): 15.2%; Activity (MIA PaCa-2 [11]): 8.1%; Activity (MIA PaCa-2 [12]): 8.2%; Activity (MIA PaCa-2 [13]): 13%; Activity (MIA PaCa-2 [14]): 19.9%; CI (MIA PaCa-2 [15]): 1.21; CI (MIA PaCa-2 [16]): 2.04; CI (MIA PaCa-2 [17]): 2.18; CI (MIA PaCa-2 [18]): 2.16; CI (MIA PaCa-2 [19]): 1.13; CI (MIA PaCa-2 [20]): 1.87; CI (MIA PaCa-2 [21]): 1.42; CI (MIA PaCa-2 [22]): 1.43; viability at 2.5 µM (MIA PaCa-2 [23]): 6.1%; viability at 5 µM (MIA PaCa-2 [24]): 7.2%
COCOc1cc(OCOC)c(C(C)=O)c(OCOC)c1	> 20	11.7	> 20	6.1	> 20	> 20	
COCOc1cc(OCOC)c(C(=O)/C=C/c2ccccc2)c(OCOC)c1	11.5	8.1	8.4	11.8	> 20	> 20	Activity (MIA PaCa-2 [7]): 14.2%; Activity (MIA PaCa-2 [8]): 15%; Activity (MIA PaCa-2 [9]): 16.9%; Activity (MIA PaCa-2 [10]): 17.6%; Activity (MIA PaCa-2 [11]): 18.4%; Activity (MIA PaCa-2 [12]): 17.3%; Activity (MIA PaCa-2 [13]): 17%; Activity (MIA PaCa-2 [14]): 19.3%; CI (MIA PaCa-2 [15]): 0.24; CI (MIA PaCa-2 [16]): 0.56; CI (MIA PaCa-2 [17]): 0.96; CI (MIA PaCa-2 [18]): 1.79; CI (MIA PaCa-2 [19]): 0.47; CI (MIA PaCa-2 [20]): 0.57; CI (MIA PaCa-2 [21]): 1.01; CI (MIA PaCa-2 [22]): 2.09; viability at 2.5 µM (MIA PaCa-2 [23]): 21.1%; viability at 5 µM (MIA PaCa-2 [24]): 20%
COCOc1cc(O)c(C(C)=O)c(OCOC)c1	12.2	7.4	> 20	> 20	> 20	> 20	
C=CCOc1ccccc1Cc1c(OC)cc(OC)c(C(=O)/C=C/c2ccccc2)c1OC	5.8	7.5	8.5	9.4	12.6	> 20	
COc1cc(O)c(C(C)=O)c(OC)c1 [XANTHOXYLIN]	18.7	> 20	> 20	> 20	> 20	> 20	
COc1cc(OC)c(C(=O)/C=C/c2ccccc2)c(OC)c1Cc1ccccc1O	2.7	4.2	9.3	4.1	> 20	18.6	Activity (HCT-116 [25]): inactive; Activity (HCT-116 [26]): inactive; Activity (HCT-116 [27]): inactive; CI (HeLa [5]): 0.12
COCOc1cc(OC)cc(OC)c1C(=O)/C=C/c1ccccc1	4.8	2.5	3.5	5.6	19.4	> 20	
COc1cc(O)c(Cc2ccccc2O)c(O)c1C(=O)/C=C/c1ccccc1	4.6	2.3	4.3	5.1	> 20	19.5	Activity (HCT-116 [28]): inactive; Activity (HCT-116 [25]): inactive; Activity (HCT-116 [27]): inactive
CC(=O)c1c(O)cc(O)cc1O [2,4,6-TRIHYDROXYACETOPHENONE]	> 20	> 20	> 20	> 20	> 20	> 20	
COc1cc(O)c(Cc2ccccc2O)c(O)c1C(=O)CCc1ccccc1 [UVARETIN]	3.7	3.6	2.2	2	11.3	> 20	Activity (HCT-116 [28]): inactive; Activity (HCT-116 [25]): inactive; Activity (HCT-116 [27]): inactive
COCOc1cc(OC)cc(OC)c1C(C)=O	14	13.3	16.9	> 20	> 20	> 20	
